{"source": "ChEMBL document CHEMBL1212721", "about": "“Mechanistic and structural insights into the proteolytic activation of Vibrio cholerae MARTX toxin” (Nat Chem Biol, 2009)", "key": {"[1]": {"system": "Vibrio cholerae", "assay": "Inhibition of Vibrio cholerae recombinant MARTX toxin (3391-3650) cysteine protease domain autoprocessing assessed as reduction of GTPgamma-S-induced activation of protease activity at 100 uM after 15 mins by Coomassie staining based SDS-PAGE method", "method_in_brief": "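His6-tagged CPD (aa 3391–3650, 1 µM) in 60 mM NaCl, 20 mM Tris pH 7.5, 250 mM sucrose was preincubated with 100 µM inhibitor (30 min at room temperature per Methods; 15 min per legend). GTPγS was then added to 200 µM final to trigger autoprocessing, 2 h at 37°C. Read-out was 15% SDS-PAGE with Coomassie staining. Screen run in triplicate; hits confirmed in a secondary screen.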"}, "[2]": {"system": "Vibrio cholerae", "assay": "Inhibition of Vibrio cholerae recombinant MARTX toxin (3391-3650) cysteine protease domain autoprocessing assessed as concentration of InsP6 required to activate half maximal cleavage of the enzyme at 10 uM by Coomassie staining based SDS-PAGE method", "method_in_brief": "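N-terminally His6-tagged CPD (aa 3391–3650, 1 µM) in 60 mM NaCl, 20 mM Tris pH 7.5, 250 mM sucrose was pretreated with 10 µM inhibitor for 30 min at room temperature. InsP6 was added across a concentration range, followed by 1 h at 37°C. Samples were run on SDS-PAGE with Coomassie staining and densitometry. Cleaved/total fraction was plotted against InsP6 and fitted with a Michaelis-Menten function to give AC50(I). Triplicates.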"}, "[3]": {"system": "Vibrio cholerae", "assay": "Inhibition of MARTX toxin cysteine protease domain autoprocessing in wild type Vibrio cholerae by Western blot", "method_in_brief": "(§1)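 Culture supernatants were TCA-precipitated and resolved by SDS-PAGE. Western blot with a polyclonal anti-CPD antibody read out MARTX_Vc processing, seen as accumulation of unprocessed toxin (~460 kDa) compared with untreated wild-type supernatants.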"}, "[4]": {"system": "Vibrio cholerae", "assay": "Inhibition of MARTX toxin cysteine protease domain autoprocessing at Leu3099 residue in wild type Vibrio cholerae at >50 uM by Western blot", "method_in_brief": "as §1"}, "[5]": {"system": "Vibrio cholerae", "assay": "Inhibition of MARTX toxin cysteine protease domain autoprocessing at Leu3441 residue in wild type Vibrio cholerae at 100 uM by Western blot", "method_in_brief": "as §1"}, "[6]": {"system": "HFF", "assay": "Inhibition of MARTX toxin cysteine protease domain autoprocessing in Vibrio cholerae assessed as assessed as reduction in actin cross linking in HFF cells exposed to Vibrio cholerae supernatants pretreated at 50 uM for 15 mins by Western blot", "assay_type": "cell-based"}, "[7]": {"system": "HFF", "assay": "Inhibition of Vibrio cholerae MARTX toxin cysteine protease domain autoprocessing assessed as assessed as reduction in actin cross linking in HFF cells at 50 uM pretreated for 15 before Vibrio cholerae supernatants addition by Western blot", "assay_type": "cell-based"}}, "note": "Active and inactive are the calls of the source. No cut-off for these calls is given here."}
{"smiles": "CCOC(=O)[C@H]1O[C@@H]1C(=O)N(CC(C)C)NC(=O)[C@H](CC(C)C)NC(=O)[C@H](CC(C)C)NC(=O)OCc1ccccc1", "note": "(stereo in doubt; 9)", "values": [{"measurement": "inhibition", "setting": "[1]", "result": "Active"}, {"measurement": "Activity", "setting": "[2]", "result": 74, "unit": "nM"}]}
{"smiles": "CCOC(=O)[C@H]1O[C@@H]1C(=O)N(CC(C)C)NC(=O)[C@H](CC(C)C)NC(=O)OCc1ccccc1", "values": [{"measurement": "inhibition", "setting": "[1]", "result": "Active"}, {"measurement": "Activity", "setting": "[2]", "result": 11, "unit": "nM"}]}
{"smiles": "CCOC(=O)[C@H]1O[C@@H]1C(=O)N(CC(C)C)NC(=O)[C@H](CC(C)C)NC(=O)[C@H](CC(C)C)NC(=O)OCc1ccccc1", "note": "(stereo in doubt; 7)", "values": [{"measurement": "inhibition", "setting": "[3]", "result": "Dose-dependent effect"}, {"measurement": "inhibition", "setting": "[4]", "result": "Active"}, {"measurement": "inhibition", "setting": "[1]", "result": "Active"}, {"measurement": "inhibition", "setting": "[5]", "result": "inactive"}, {"measurement": "inhibition", "setting": "[6]", "result": "Active"}, {"measurement": "Activity", "setting": "[2]", "result": 457, "unit": "nM"}, {"measurement": "inhibition", "setting": "[7]", "result": "Active"}]}
{"smiles": "CCOC(=O)[C@H]1O[C@@H]1C(=O)N(CC(C)C)NC(=O)[C@H](CC(C)C)NC(C)=O", "values": [{"measurement": "inhibition", "setting": "[1]", "result": "Active"}, {"measurement": "Activity", "setting": "[2]", "result": 21, "unit": "nM"}]}
{"smiles": "CCOC(=O)[C@@H]1O[C@H]1C(=O)N(CC(C)C)NC(=O)OCc1ccccc1", "note": "(relative stereo)", "values": [{"measurement": "inhibition", "setting": "[1]", "result": "Active"}, {"measurement": "Activity", "setting": "[2]", "result": 1.1, "unit": "nM"}]}
{"smiles": "CC(C)C[C@H](NC(=O)OCc1ccccc1)C(=O)N[C@@H](CC(C)C)C(=O)NN(CC(C)C)C(=O)[C@H]1O[C@@H]1C(=O)O", "values": [{"measurement": "inhibition", "setting": "[1]", "result": "Active"}, {"measurement": "Activity", "setting": "[2]", "result": 158, "unit": "nM"}]}
{"smiles": "Cc1cccc(C)c1C(=O)OCC(=O)[C@H](CC(C)C)NC(=O)[C@H](C)NC(=O)OCc1ccccc1", "values": [{"measurement": "inhibition", "setting": "[1]", "result": "Active"}, {"measurement": "Activity", "setting": "[2]", "result": 187, "unit": "nM"}]}
{"smiles": "Cc1cccc(C)c1C(=O)OCC(=O)[C@H](CC(C)C)NC(=O)[C@H](C)NC(=O)[C@H](CCC(=O)O)NC(=O)[C@H](CCCCN)NC(=O)OCc1ccccc1", "values": [{"measurement": "inhibition", "setting": "[1]", "result": "Active"}, {"measurement": "Activity", "setting": "[2]", "result": 290, "unit": "nM"}]}
{"smiles": "Cc1cccc(C)c1C(=O)OCC(=O)[C@H](CC(C)C)NC(=O)[C@H](C)NC(=O)[C@H](CCC(=O)O)NC(=O)OCc1ccccc1", "values": [{"measurement": "inhibition", "setting": "[3]", "result": "Dose-dependent effect"}, {"measurement": "inhibition", "setting": "[4]", "result": "Active"}, {"measurement": "inhibition", "setting": "[1]", "result": "Active"}, {"measurement": "inhibition", "setting": "[5]", "result": "inactive"}, {"measurement": "inhibition", "setting": "[6]", "result": "Active"}, {"measurement": "Activity", "setting": "[2]", "result": 529, "unit": "nM"}, {"measurement": "inhibition", "setting": "[7]", "result": "inactive"}]}
{"smiles": "CCOC(=O)[C@@H]1O[C@H]1C(=O)N(CC(C)C)NC(=O)[C@H](CC(C)C)NC(=O)[C@H](CC(C)C)NC(=O)OCc1ccccc1", "values": [{"measurement": "inhibition", "setting": "[1]", "result": "Active"}, {"measurement": "Activity", "setting": "[2]", "result": 5.2, "unit": "nM"}]}
